Experimental data taken from ChEMBL document CHEMBL2413042, “Design, synthesis and evaluation of dialkyl 4-(benzo[d][1,3]dioxol-6-yl)-1,4-dihydro-2,6-dimethyl-1-substituted pyridine-3,5-dicarboxylates as potential anticonvulsants and their molecular properties prediction” (Eur J Med Chem, 2013).
In brackets after ≈: the same amount, converted by molar mass. Activity calls are given as the source filed them. The calls are words filed in the database; no cut-off is given here.

Assays:
[1] = test system: Rattus norvegicus; test: Anticonvulsant activity in Wistar albino rat assessed as protection against maximum electric shock-induced hind limb tonic extension at 30 mg/kg administered 1 hr followed by maximum electric shock induction relative to control; type: functional, Hindlimb
In short: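 Male Wistar albino rats, six per group, dosed orally as a suspension in 0.5% sodium carboxymethylcellulose, with a vehicle control group. One hour later, 150 mA for 0.2 sec was applied through corneal electrodes. Duration of hind limb tonic extension was recorded, and abolition or reduction of extension was scored against control. Mean±SEM; one-way ANOVA with Dunnett's test.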

[2] = test system: Rattus norvegicus; test: Anticonvulsant activity in Wistar albino rat assessed as time of onset of subcutaneous pentylenetetrazole-induced clonic convulsion at 30 mg/kg administered 1 hr prior to pentylenetetrazole challenge measured for 300 secs (reference value: 83 +/- 4 secs); type: functional
[3] = test system: Rattus norvegicus; test: Anticonvulsant activity in Wistar albino rat assessed as protection against subcutaneous pentylenetetrazole-induced mortality at 30 mg/kg administered 1 hr prior to pentylenetetrazole challenge measured for 300 secs relative to control; type: functional
[4] = test system: Radical scavenging activity; test: Antioxidant activity assessed as DPPH free radical scavenging activity under dark condition after 30 mins; type: functional
In short: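 Test compound in ethanol (10, 50, 100, 250, 500 μg/ml solutions) was added to 0.004% DPPH in methanol. The mixture was kept in the dark for 30 min and absorbance was read at 517 nm. Percent radical inhibition was calculated, with ascorbic acid as reference, and IC50 was derived.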

[5] = test system: Rattus norvegicus; test: Anticonvulsant activity in Wistar albino rat assessed as time of onset of subcutaneous pentylenetetrazole-induced clonic convulsion at 50 mg/kg, po administered 1 hr prior to pentylenetetrazole challenge measured for 300 secs (reference value: 83 +/- 4 secs); type: functional
[6] = test system: Rattus norvegicus; test: Anticonvulsant activity in Wistar albino rat assessed as protection against maximum electric shock-induced hind limb tonic extension at 50 mg/kg, po administered 1 hr followed by maximum electric shock induction relative to control; type: functional, Hindlimb
In short: (§1)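 Male Wistar albino rats, six per group, were given test compound orally as a suspension in 0.5% sodium carboxymethylcellulose. Controls received vehicle; phenytoin 30 mg/kg was given orally. One hour after dosing, 150 mA was applied for 0.2 sec through corneal electrodes. Duration of hind limb tonic extension was recorded. Values are mean±SEM; ANOVA with Dunnett's test vs control.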

[7] = test system: Rattus norvegicus; test: Anticonvulsant activity in Wistar albino rat assessed as protection against subcutaneous pentylenetetrazole-induced mortality at 50 mg/kg, po administered 1 hr prior to pentylenetetrazole challenge measured for 300 secs relative to control; type: functional
In short: (§2)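 Male Wistar albino rats, six per group. Test agents were given orally as suspensions in 0.5% sodium carboxymethylcellulose; the reference was given i.p.; the vehicle group served as control. Pentylenetetrazole 80 mg/kg was given s.c. 1 h later. Onset of clonic convulsions and protection against mortality were recorded, with a 300 sec maximum latency. Mean±SEM; one-way ANOVA with Dunnett's test.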

[8] = test system: Mus musculus; test: Antinociceptive activity in Swiss albino mouse assessed as reduction of capsaicin-induced flinching at 10 mg/kg, po administered 1 hr followed by capsaicin challenge; type: functional; parameters: scale not given: the % may be the effect or the level left
In short: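 Male Swiss mice (18-22 g), six per group, were dosed by oral gavage with compound in 0.5% sodium carboxymethylcellulose. One hour later, capsaicin (1 nmol/paw, 20 μl) was injected intraplantar into the right hind paw. Flinches of the injected paw were counted for 5 min. Values are mean±SEM; ANOVA with Dunnett's test vs vehicle control.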

[9] = test system: Rattus norvegicus; test: Anticonvulsant activity in Wistar albino rat assessed as protection against maximum electric shock-induced hind limb tonic extension at 30 mg/kg, po administered 1 hr followed by maximum electric shock induction relative to control; type: functional, Hindlimb; in short: as §1
[10] = test system: Rattus norvegicus; test: Anticonvulsant activity in Wistar albino rat assessed as protection against maximum electric shock-induced hind limb tonic extension at 25 mg/kg, po administered 1 hr followed by maximum electric shock induction relative to control; type: functional, Hindlimb; in short: as §1
[11] = test system: Rattus norvegicus; test: Anticonvulsant activity in Wistar albino rat assessed as protection against subcutaneous pentylenetetrazole-induced mortality at 25 mg/kg, po administered 1 hr prior to pentylenetetrazole challenge measured for 300 secs relative to control; type: functional; in short: as §2
[12] = test system: Rattus norvegicus; test: Anticonvulsant activity in Wistar albino rat assessed as protection against maximum electric shock-induced hind limb tonic extension at 100 mg/kg, po administered 1 hr followed by maximum electric shock induction relative to control; type: functional, Hindlimb; in short: as §1
[13] = test system: Rattus norvegicus; test: Anticonvulsant activity in po dosed Wistar albino rat assessed as protection against subcutaneous pentylenetetrazole-induced mortality administered 1 hr prior to pentylenetetrazole challenge measured for 300 secs; type: functional, organism-based
[14] = test system: Rattus norvegicus; test: Anticonvulsant activity in po dosed Wistar albino rat assessed as inhibition of subcutaneous pentylenetetrazole-induced seizure administered 1 hr prior to pentylenetetrazole challenge measured for 300 secs; type: functional, organism-based
[15] = test system: Rattus norvegicus; test: Anticonvulsant activity in Wistar albino rat assessed as protection against subcutaneous pentylenetetrazole-induced mortality at 100 mg/kg, po administered 1 hr prior to pentylenetetrazole challenge measured for 300 secs relative to control; type: functional; in short: as §2
[16] = test system: Rattus norvegicus; test: Anticonvulsant activity in Wistar albino rat assessed as time of onset of subcutaneous pentylenetetrazole-induced clonic convulsion at 100 mg/kg, po administered 1 hr prior to pentylenetetrazole challenge measured for 300 secs (reference value: 83 +/- 3.8 secs); type: functional
[17] = test system: Rattus norvegicus; test: Anticonvulsant activity in Wistar albino rat assessed as time of onset of subcutaneous pentylenetetrazole-induced clonic convulsion at 25 mg/kg, po administered 1 hr prior to pentylenetetrazole challenge measured for 300 secs (reference value: 83 +/- 3.8 secs); type: functional
[18] = test system: Rattus norvegicus; test: Anticonvulsant activity in po dosed Wistar albino rat assessed as protection against maximum electric shock-induced hind limb tonic extension administered 1 hr followed by maximum electric shock induction; type: functional, organism-based; settings: Hindlimb; in short: as §1
[19] = test system: Rattus norvegicus; test: Anticonvulsant activity in Wistar albino rat assessed as protection against maximum electric shock-induced hind limb tonic extension administered 1 hr followed by maximum electric shock induction; type: functional, organism-based; settings: Hindlimb; in short: as §1
[20] = test system: Rattus norvegicus; test: Anticonvulsant activity in Wistar albino rat assessed as time of onset of subcutaneous pentylenetetrazole-induced clonic convulsion at 5 mg/kg, ip administered 1 hr prior to pentylenetetrazole challenge measured for 300 secs (reference value: 83 +/- 4 secs); type: functional; in short: as §2

| SMILES | IC50 [4] [µg/mL] | Time [5] [s] | Activity [6] [%] | Activity [7] [%] | further results |
| --- | --- | --- | --- | --- | --- |
| COC(=O)C1=C(C)NC(C)=C(C(=O)OC)C1c1ccccc1[N+](=O)[O-] [NIFEDIPINE] | – | – | – | – | Activity [1]: 66.6%; Time [2]: 215 s; Activity [3]: 33.3% |
| CCOC(=O)C1=C(C)N(c2ccc([N+](=O)[O-])cc2)C(C)=C(C(=O)OC)C1c1ccc2c(c1)OCO2 (stereo not given) | 854 (≈ 1780 µM) | 225 | 31.7 | 33.3 | Activity [8]: 4% |
| O=C1NC(=O)C(c2ccccc2)(c2ccccc2)N1 [PHENYTOIN] | – | – | – | – | Activity [9]: 69.8% |
| CCOC(=O)C1=C(C)N(c2ccccc2)C(C)=C(C(=O)OCC)C1c1ccc2c(c1)OCO2 | 443 (≈ 986 µM) | 275 | 46 | 66.6 | – |
| CCOC(=O)C1=C(C)NC(C)=C(C(=O)OCC)C1c1ccc2c(c1)OCO2 | 375 (≈ 1000 µM) | >300 | 59 | 100 | Activity [10]: 41.6%; Activity [11]: 100%; Activity [12]: 72%; Activity [13]: Dose-dependent effect; inhibition [14]: Dose-dependent effect; Activity [15]: 0%; Activity [8]: 8%; Time [16]: >300 s; Time [17]: 194 s; Activity [18]: Dose-dependent effect |
| CCOC(=O)C1=C(C)NC(C)=C(C(=O)OC)C1c1ccc2c(c1)OCO2 (stereo not given) | 467 (≈ 1300 µM) | 233 | 28.5 | 33.3 | – |
| COC(=O)C1=C(C)NC(C)=C(C(=O)OC)C1c1ccc2c(c1)OCO2 | 604 (≈ 1750 µM) | 200 | 27 | 0 | Activity [8]: 21% |
| COC(=O)C1=C(C)NC(C)=C(C(=O)OC(C)C)C1c1cccc2nonc12 (stereo not given) | – | – | – | – | Activity [19]: Active |
| COC(=O)C1=C(C)N(c2ccccc2[N+](=O)[O-])C(C)=C(C(=O)OC)C1c1ccc2c(c1)OCO2 | 2354 (≈ 5050 µM) | 174 | 33.3 | 0 | – |
| CCOC(=O)C1=C(C)N(c2ccc([N+](=O)[O-])cc2)C(C)=C(C(=O)OCC)C1c1ccc2c(c1)OCO2 | 597 (≈ 1210 µM) | 237 | 46 | 66.6 | – |
| COC(=O)C1=C(C)N(c2ccc([N+](=O)[O-])cc2)C(C)=C(C(=O)OC)C1c1ccc2c(c1)OCO2 | 1289 (≈ 2760 µM) | 93 | 7.9 | 0 | – |
| CCOC(=O)C1=C(C)N(c2ccccc2[N+](=O)[O-])C(C)=C(C(=O)OCC)C1c1ccc2c(c1)OCO2 | 874 (≈ 1770 µM) | 293 | 60.3 | 66.6 | – |
| CCOC(=O)C1=C(C)N(c2cccc([N+](=O)[O-])c2)C(C)=C(C(=O)OC)C1c1ccc2c(c1)OCO2 (stereo not given) | 386 (≈ 803 µM) | 136 | 28.5 | 0 | – |
| CCOC(=O)C1=C(C)N(c2ccccc2[N+](=O)[O-])C(C)=C(C(=O)OC)C1c1ccc2c(c1)OCO2 (stereo not given) | 933 (≈ 1940 µM) | 251 | 44.5 | 33.3 | – |
| CCOC(=O)C1=C(C)N(c2ccccc2)C(C)=C(C(=O)OC)C1c1ccc2c(c1)OCO2 (stereo not given) | 740 (≈ 1700 µM) | 221 | 41.2 | 0 | – |
| CCOC(=O)C1=C(C)N(c2cccc([N+](=O)[O-])c2)C(C)=C(C(=O)OCC)C1c1ccc2c(c1)OCO2 | 363 (≈ 734 µM) | 250 | 49.2 | 33.3 | – |
| COC(=O)C1=C(C)N(c2cccc([N+](=O)[O-])c2)C(C)=C(C(=O)OC)C1c1ccc2c(c1)OCO2 | 521 (≈ 1120 µM) | 138 | 11.1 | 0 | – |
| CN1C(=O)CN=C(c2ccccc2)c2cc(Cl)ccc21 [DIAZEPAM] | – | – | – | – | Time [20]: 262 s |
| COC(=O)C1=C(C)N(c2ccccc2)C(C)=C(C(=O)OC)C1c1ccc2c(c1)OCO2 | 542 (≈ 1290 µM) | 200 | 41.2 | 0 | Activity [8]: 0% |
| O=C1O[C@H]([C@@H](O)CO)C(O)=C1O [ASCORBIC ACID] | 32 (≈ 182 µM) | – | – | – | – |
